Measurements pooled from the literature.
Protocols differ between the studies behind these lines.
Organism: Mycobacterium tuberculosis
Read-out: microbial growth

CN[C@H](CC(C)C)C(=O)N[C@H]1C(=O)N[C@@H](CC(N)=O)C(=O)N[C@H]2C(=O)N[C@H]3C(=O)N[C@H](C(=O)N[C@H](C(=O)O)c4cc(O)cc(O)c4-c4cc3ccc4O)[C@H](O)c3ccc(c(Cl)c3)Oc3cc2cc(c3O[C@@H]2O[C@H](CO)[C@@H](O)[C@H](O)[C@H]2O[C@H]2C[C@](C)(N)[C@H](O)[C@H](C)O2)Oc2ccc(cc2Cl)[C@H]1O
MIC (H37RV; 14 days): 12.5 µg/mL

O=C(CCNS(=O)(=O)c1ccc([N+](=O)[O-])cc1)N1CCN(C(c2ccc(F)cc2)c2ccc(F)cc2)CC1
MIC (ATCC27294 H37RV): 25 µg/mL

O=C1C(=NNc2nc(-c3ccccc3)cs2)C(N=Cc2ccccc2)=NN1c1ccccc1
MIC (resazurin; H37RV): 6.25 µg/mL

CC(C)[C@H]1CO[C@]23CCN(Cc4ccc(C(F)(F)F)cc4)C[C@H]2CCC(=O)N13
MIC (resazurin; H37RV; 7 days): 0.13 µM

CC(C)=CCCC(C)CC1CC(=O)c2ccc(O)cc2O1 (stereo not drawn)
MIC (broth dilution; H37RV): 100 µg/mL

COC(=O)c1cc(-c2cccc(NC(=O)Nc3ccccc3)c2)on1
MIC (ATCC27294 H37RV; 7 days): 4 µg/mL

CO[C@H]1/C=C/O[C@@]2(C)Oc3c(C)c(O)c4c(O)c(c(/C=N/N5CCN(C)CC5)c(O)c4c3C2=O)NC(=O)/C(C)=C\C=C\[C@H](C)[C@H](O)[C@@H](C)[C@@H](O)[C@@H](C)[C@H](OC(C)=O)[C@@H]1C
MIC (H37RA): 0.008 µg/mL

C=C[C@@]1(C)CC[C@@H]2C(C)(C)c3cccc4[nH]c5c(c34)[C@@]2(O)[C@]1(C#N)[C@H]1O[C@H]1C5(C)C
MIC (H37RV): 11.3 µM

Cc1ccc(C)n1-c1ccc(-c2nnc(S)s2)cc1
MIC (broth dilution; H37RV; 21 days): 1 µg/mL

Cc1ccc(-c2nc3ccc(C)cn3c2CC(=O)N(C)C)cc1
MIC (H37RV; 5 days): 10 to 11 µM

Nc1ccc(C(=O)O)c(O)c1
MIC (broth dilution; H37RV): 0.125 µg/mL

Cc1c(Cc2ccc(F)cc2F)c(=O)n2c([nH]c3ccccc32)c1C#N
MIC (broth dilution; H37RV): 1 µg/mL

O=C(NC(=O)c1cc2c(F)cc(F)cc2[nH]1)c1cccc(Cl)c1
MIC (resazurin; H37RV): > 96 µM

COC(=O)c1cc(-c2cccc(NC(=S)Nc3cc(C(F)(F)F)cc(C(F)(F)F)c3)c2)on1
MIC (ATCC27294 H37RV; 7 days): 16 µg/mL

Cc1ccc2nc(C)c(C(=O)NCc3ccc(S(F)(F)(F)(F)F)cc3)n2c1
MIC (H37RV; 5 days): 0.014 µM

COc1cccc(C=NC2=NN(c3ccccc3)C(=O)C2=NNc2nc(-c3ccccc3)cs2)c1
MIC (resazurin; H37RV): 12.5 µg/mL

CC1SC2(CCCCC2)N(NC(=O)c2[nH]c3ccc(Cl)cc3c2-c2ccccc2)C1=O (stereo not drawn)
MIC (ATCC27294 H37RV): 250 µM

COC(=O)c1cc(-c2ccc(NC(=O)Nc3ccc(Cl)c(Cl)c3)cc2)on1
MIC (ATCC27294 H37RV; 7 days): 0.5 µg/mL

CN[C@H](CC(C)C)C(=O)N[C@H]1C(=O)N[C@@H](CC(N)=O)C(=O)N[C@H]2C(=O)N[C@H]3C(=O)N[C@H](C(=O)N[C@H](C(=O)O)c4cc(O)cc(O)c4-c4cc3ccc4O)[C@H](O)c3ccc(c(Cl)c3)Oc3cc2cc(c3O[C@@H]2O[C@H](CO)[C@@H](O)[C@H](O)[C@H]2O[C@H]2C[C@](C)(N)[C@H](O)[C@H](C)O2)Oc2ccc(cc2Cl)[C@H]1O
MIC (resazurin; H37RA; 14 days): 65 µg/mL

COC(=O)c1cc(-c2cccc(NC(=O)Nc3cccc(F)c3)c2)on1
MIC (ATCC27294 H37RV; 7 days): 2 µg/mL

N#Cc1cc(C(F)(F)F)cc2c(=O)nc(N3CCN(CC4CCOC4)CC3)sc12 (stereo not drawn)
MIC (resazurin; H37RV): 1.9 µM
